The source made the active and inactive calls. No cut-off for these calls is given here.
Legend:
Phosphodiesterase 4 = Phosphodiesterase 4 (Homo sapiens, UniProt P27815+Q08499+Q07343+Q08493); assay: Inhibition of human PDE4; type: protein assay
Method in brief: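 PDE4 enzyme was isolated from U937 cells, following a previously reported method.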

Blood = assay: Inhibition of TNFalpha production in LPS-stimulated human whole blood preincubated before LPS challenge measured after 4 hrs by enzyme immunoassay; type: functional, tissue-based
PBMC = assay: Inhibition of TNFalpha production in LPS-stimulated human PBMC preincubated before LPS challenge measured after 4 hrs by enzyme immunoassay; type: functional, cell-based
[1] = Ratio of IC50 for TNFalpha production in LPS-stimulated human whole blood to IC50 for TNFalpha production in LPS-stimulated human PBMC; type: functional
Rattus norvegicus [2] = assay: Antiinflammatory activity in po dosed BN rat late airway inflammatory model assessed as inhibition of ovalbumin-induced cell infiltration in bronchoalveolar lavage fluid measured 48 hrs after ovalbumin challenge; type: functional; settings: Lung
[3] = AUC in rat at 10 mg/kg, po; type: ADME, organism-based; design: dose 10 mg/kg, route oral; settings: plasma
Method in brief: (§1)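 Pharmacokinetics were determined in female rats after oral and intravenous administration.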

Rattus norvegicus [4] = assay: Antiinflammatory activity in rat assessed as inhibition of LPS-induced TNFalpha production at 0.01 mg/kg, po; type: functional, organism-based; design: dose 0.01 mg/kg
[5] = Protein binding in human plasma; type: ADME, cell-free; settings: read-out: PPB (converted)
[6] = Half life in rat at 10 mg/kg, po; type: ADME, organism-based; design: dose 10 mg/kg, route oral; settings: in vivo; method in brief: as §1
Cytochrome P450 3A4 = Cytochrome P450 3A4 (Homo sapiens, UniProt P08684); assay: Inhibition of CYP3A4; type: ADME
Rattus norvegicus [7] = assay: Antiinflammatory activity in po dosed rat assessed as inhibition of LPS-induced neutrophilia in bronchoalveolar lavage fluid; type: functional; settings: Lung
Method in brief: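 Rat in vivo model: rats were dosed orally and neutrophilia was induced with LPS. Neutrophils were counted in bronchoalveolar lavage fluid and an ED50 for inhibition was determined.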

Cytochrome P450 2D6 = Cytochrome P450 2D6 (Homo sapiens, UniProt P10635); assay: Inhibition of CYP2D6; type: ADME
[8] = Half life in rat at 5 mg/kg, iv; type: ADME, organism-based; design: dose 5 mg/kg, route intravenous; settings: in vivo; method in brief: as §1
[9] = AUC in rat at 5 mg/kg, iv; type: ADME, organism-based; design: dose 5 mg/kg, route intravenous; settings: plasma; method in brief: as §1
[10] = Oral bioavailability in rat at 10 mg/kg; type: ADME, organism-based; settings: in vivo; method in brief: as §1
[11] = Cmax in rat at 5 mg/kg, iv; type: ADME, organism-based; design: dose 5 mg/kg, route intravenous; settings: in vivo; method in brief: as §1
[12] = Clearance in rat at 5 mg/kg, iv; type: ADME, organism-based; design: dose 5 mg/kg, route intravenous; settings: in vivo; method in brief: as §1
Cytochrome P450 2C9 = Cytochrome P450 2C9 (Homo sapiens, UniProt P11712); assay: Inhibition of CYP2C9; type: ADME
Cytochrome P450 2C19 = Cytochrome P450 2C19 (Homo sapiens, UniProt P33261); assay: Inhibition of CYP2C19; type: ADME
Rattus norvegicus [13] = assay: Antiinflammatory activity in po dosed rat assessed as inhibition of LPS-induced TNFalpha production; type: functional
Method in brief: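 Rat in vivo model: rats were dosed orally and TNF-α production was induced with LPS. Inhibition of TNF-α production was measured and an ED50 was determined.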

[14] = Metabolic stability in human microsomes assessed as half life; type: ADME, Microsome
[15] = Volume of distribution at steady state in rat at 5 mg/kg, iv; type: ADME, organism-based; design: dose 5 mg/kg, route intravenous; settings: in vivo, read-out: Vdss; method in brief: as §1
[16] = Cmax in rat at 10 mg/kg, po; type: ADME, organism-based; design: dose 10 mg/kg, route oral; settings: in vivo; method in brief: as §1
Cytochrome P450 1A2 = molecular target: T1, Cytochrome P450 1A2 (Homo sapiens, UniProt P05177); assay: Inhibition of CYP1A2; type: ADME
T1 sequence (P05177 whole entry): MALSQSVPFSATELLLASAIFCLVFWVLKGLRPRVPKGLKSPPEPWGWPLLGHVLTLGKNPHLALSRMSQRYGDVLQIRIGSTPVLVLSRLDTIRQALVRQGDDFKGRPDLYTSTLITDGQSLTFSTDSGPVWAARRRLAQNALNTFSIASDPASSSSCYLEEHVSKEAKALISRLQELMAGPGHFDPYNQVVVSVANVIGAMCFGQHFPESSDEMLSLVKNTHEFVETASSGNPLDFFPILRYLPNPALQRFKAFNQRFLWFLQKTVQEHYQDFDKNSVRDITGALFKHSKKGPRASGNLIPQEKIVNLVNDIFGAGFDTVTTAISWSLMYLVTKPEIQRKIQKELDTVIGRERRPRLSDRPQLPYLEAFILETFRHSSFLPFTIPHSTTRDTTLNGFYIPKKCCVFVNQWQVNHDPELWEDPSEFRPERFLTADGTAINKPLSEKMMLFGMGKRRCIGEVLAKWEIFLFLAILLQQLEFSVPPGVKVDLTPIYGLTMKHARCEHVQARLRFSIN

Chain of Cytochrome P450 2D6 (P10635 whole entry): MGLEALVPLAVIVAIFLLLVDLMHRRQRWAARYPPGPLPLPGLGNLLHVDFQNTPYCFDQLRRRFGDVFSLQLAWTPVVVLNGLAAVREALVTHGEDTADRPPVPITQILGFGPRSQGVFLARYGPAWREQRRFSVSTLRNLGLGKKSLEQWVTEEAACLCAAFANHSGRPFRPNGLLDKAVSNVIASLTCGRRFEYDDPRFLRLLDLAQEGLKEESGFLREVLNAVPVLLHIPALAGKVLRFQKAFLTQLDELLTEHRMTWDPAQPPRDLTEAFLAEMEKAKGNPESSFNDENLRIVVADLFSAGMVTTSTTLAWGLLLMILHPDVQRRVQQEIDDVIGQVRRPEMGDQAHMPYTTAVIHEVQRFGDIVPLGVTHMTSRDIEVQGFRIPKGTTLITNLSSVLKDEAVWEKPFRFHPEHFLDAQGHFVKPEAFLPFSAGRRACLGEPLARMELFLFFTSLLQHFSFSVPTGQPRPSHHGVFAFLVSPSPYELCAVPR
Chain of Cytochrome P450 3A4 (P08684 whole entry): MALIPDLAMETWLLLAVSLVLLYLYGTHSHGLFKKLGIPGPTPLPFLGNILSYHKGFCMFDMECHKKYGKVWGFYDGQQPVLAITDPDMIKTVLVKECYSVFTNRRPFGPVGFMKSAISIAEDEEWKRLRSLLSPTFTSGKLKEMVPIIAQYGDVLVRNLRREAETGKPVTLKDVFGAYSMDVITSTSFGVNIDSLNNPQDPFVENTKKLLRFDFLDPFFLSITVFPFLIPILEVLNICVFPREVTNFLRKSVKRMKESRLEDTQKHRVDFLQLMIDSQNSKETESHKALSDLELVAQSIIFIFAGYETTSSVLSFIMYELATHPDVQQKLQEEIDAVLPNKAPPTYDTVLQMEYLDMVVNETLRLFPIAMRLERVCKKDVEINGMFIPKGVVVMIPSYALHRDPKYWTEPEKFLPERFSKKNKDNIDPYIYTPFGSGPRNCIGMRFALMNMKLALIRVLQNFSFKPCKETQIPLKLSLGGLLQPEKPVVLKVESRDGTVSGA
Chain of Cytochrome P450 2C9 (P11712 whole entry): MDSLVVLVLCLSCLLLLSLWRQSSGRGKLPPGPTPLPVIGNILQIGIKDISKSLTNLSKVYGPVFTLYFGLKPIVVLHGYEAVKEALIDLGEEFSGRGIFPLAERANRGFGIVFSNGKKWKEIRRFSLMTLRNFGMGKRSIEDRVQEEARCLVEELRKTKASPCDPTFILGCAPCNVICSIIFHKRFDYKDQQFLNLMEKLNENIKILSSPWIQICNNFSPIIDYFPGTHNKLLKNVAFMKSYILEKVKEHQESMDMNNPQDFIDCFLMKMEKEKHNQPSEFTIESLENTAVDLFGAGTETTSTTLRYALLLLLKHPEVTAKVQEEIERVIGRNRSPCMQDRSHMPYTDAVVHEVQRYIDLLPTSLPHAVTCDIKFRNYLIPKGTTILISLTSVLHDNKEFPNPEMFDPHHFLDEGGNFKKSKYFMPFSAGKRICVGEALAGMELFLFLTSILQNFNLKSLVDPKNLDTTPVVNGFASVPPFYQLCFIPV
Chain of Cytochrome P450 2C19 (P33261 whole entry): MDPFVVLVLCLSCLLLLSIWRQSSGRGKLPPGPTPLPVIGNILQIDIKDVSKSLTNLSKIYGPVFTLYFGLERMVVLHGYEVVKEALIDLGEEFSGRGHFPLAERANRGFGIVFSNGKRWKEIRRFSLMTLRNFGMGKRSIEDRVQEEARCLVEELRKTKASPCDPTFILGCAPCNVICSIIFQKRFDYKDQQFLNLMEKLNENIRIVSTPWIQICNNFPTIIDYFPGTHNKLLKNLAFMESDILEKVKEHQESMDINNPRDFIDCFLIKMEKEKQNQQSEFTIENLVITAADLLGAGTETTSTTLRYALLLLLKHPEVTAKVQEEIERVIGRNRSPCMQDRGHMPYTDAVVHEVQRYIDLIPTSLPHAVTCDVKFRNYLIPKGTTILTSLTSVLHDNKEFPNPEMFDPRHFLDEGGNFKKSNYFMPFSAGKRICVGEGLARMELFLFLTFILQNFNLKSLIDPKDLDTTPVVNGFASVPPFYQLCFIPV

Structure (SMILES) | IC50 (Phosphodiesterase 4) | IC50 (Blood) | IC50 (PBMC) | other results
COc1ccc(C(CC#N)N2C(=O)c3ccccc3C2=O)cc1OC1CCCC1 (stereo unspecified) | 340 nM | – | – | –
CCOc1cc(C(CC#N)N2C(=O)c3cccc(NC(C)=O)c3C2=O)ccc1OC (racemic) | 130 nM | 1600 nM | 440 nM | –
CCOc1cc(C(CS(C)(=O)=O)N2C(=O)c3cccc(N(C)C)c3C2=O)ccc1OC (racemic) | 120 nM | 1400 nM | 220 nM | Ratio IC50 [1]: 6
CCOc1cc(C(CC(N)=O)N2C(=O)c3ccccc3C2=O)ccc1OC (stereo unspecified) | 1900 nM | 10500 nM | – | –
O=C(Nc1c(Cl)cncc1Cl)c1ccc(OC(F)F)c(OCC2CC2)c1 [ROFLUMILAST] | – | – | 0.02 nM | ED50 (Rattus norvegicus [2]): 0.9 mg/kg
COc1ccc(C(CS(C)(=O)=O)N2C(=O)c3ccccc3C2=O)cc1OC1CCCC1 (stereo unspecified) | 260 nM | – | 1500 nM | –
COc1ccc(C(CC(=O)O)N2C(=O)c3ccccc3C2=O)cc1OC1CCCC1 (stereo unspecified) | 340 nM | – | 36000 nM | –
CCOc1cc(C(CS(C)(=O)=O)N2C(=O)c3cccc(C)c3C2=O)ccc1OC (racemic) | 68 nM | 2400 nM | 270 nM | Ratio IC50 [1]: 9
CCOc1cc(C(CS(C)(=O)=O)N2C(=O)c3cccc(O)c3C2=O)ccc1OC (racemic) | 820 nM | – | 1470 nM | –
CCOc1cc(C(CC(=O)O)N2C(=O)c3ccccc3C2=O)ccc1OC (stereo unspecified) | 1300 nM | – | 35000 nM | –
CCOc1cc(C(CS(C)(=O)=O)N2C(=O)c3cccc(N)c3C2=O)ccc1OC (racemic) | 120 nM | 2200 nM | 370 nM | Ratio IC50 [1]: 6
CCOc1cc(C(CC#N)N2C(=O)c3ccccc3C2=O)ccc1OC (stereo unspecified) | 40 nM | 490 nM | 240 nM | –
CCOc1cc([C@@H](CC(N)=O)N2C(=O)c3cccc(NC(C)=O)c3C2=O)ccc1OC | 710 nM | – | 3000 nM | –
CCOc1cc(C(CS(C)(=O)=O)N2C(=O)c3cccc(NC(C)=O)c3C2=O)ccc1OC (racemic) | – | 440 nM | 190 nM | –
CCOc1cc(C(CC(=O)OC)N2C(=O)c3ccccc3C2=O)ccc1OC (stereo unspecified) | 220 nM | 4000 nM | – | –
CCOc1cc([C@@H](CS(C)(=O)=O)N2C(=O)c3cccc(NC(C)=O)c3C2=O)ccc1OC | – | 110 nM | 77 nM | AUC [3]: 14000 ng·h/mL; Activity (Rattus norvegicus [4]): Active; fraction unbound [5]: 0.1; half-life [6]: 5 h; IC50 (Cytochrome P450 3A4): > 10000 nM; ED50 (Rattus norvegicus [7]): 0.3 mg/kg; IC50 (Cytochrome P450 2D6): > 10000 nM; half-life [8]: 3 h; AUC [9]: 11000 ng·h/mL; bioavailability [10]: 64%; Cmax [11]: 6600 ng/mL; clearance [12]: 8.33 mL/min/kg; IC50 (Cytochrome P450 2C9): > 10000 nM; IC50 (Cytochrome P450 2C19): > 10000 nM; ED50 (Rattus norvegicus [13]): 0.03 mg/kg; half-life [14]: > 1 h; Vd [15]: 2 L/kg; Cmax [16]: 1100 ng/mL; IC50 (Cytochrome P450 1A2): > 10000 nM
CCOc1cc(C(CS(C)(=O)=O)N2C(=O)c3cccc(OC)c3C2=O)ccc1OC (racemic) | 690 nM | – | 340 nM | –
COC(=O)CC(c1ccc(OC)c(OC2CCCC2)c1)N1C(=O)c2ccccc2C1=O (stereo unspecified) | 1600 nM | – | 1700 nM | –
CCOc1cc(C(CS(C)(=O)=O)N2C(=O)c3ccccc3C2=O)ccc1OC (stereo unspecified) | 220 nM | 2500 nM | 1300 nM | –
CCOc1cc([C@H](CS(C)(=O)=O)N2C(=O)c3cccc(NC(C)=O)c3C2=O)ccc1OC | – | – | 370 nM | –

— ChEMBL document CHEMBL1152807 (J Med Chem, 2009)
